Rows were chosen to be rich in hits. Some 4.9% of all compounds tested hit in one or more screens of this group.
STAT3 act = activators of IL-6 induced STAT3 signaling. U3A cells, IL-6 STAT3-luciferase reporter, luminescence; 100% = signal with IL-6 EC80 alone. activation (% of control), % at 5.6 µM. actives 0.91% (n = 190,000);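 active means activation above the screen-wide mean of compound activation plus 3 SD, cut at about 130% in these data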
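Material: human U3A cells carrying STAT3-luciferase construct. Measured by: reporter luminescence signal. Timing: compound 1 h, then IL-6 6 h at 37 °C.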
STAT3 blocker = inhibitors of IL-6 induced STAT3 signaling; U3A cells, IL-6 STAT3-luciferase reporter, luminescence; host cell line lacks STAT1; inhibition, % at 5.5 µM; actives 0.89% (n = 190,000); AID 862;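 active means inhibition above the mean inhibition across all screened compounds plus 3 SD, cut at about 44% in these data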
STAT1 activator = STAT1 signaling activation; NIH 3T3 STAT1-luciferase reporter, IFN-gamma, luminescence; 100% = IFN-gamma alone, no compound; activation (% of control), % at 5.5 µM; actives 2.6% (n = 200,000); AID 932;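 active means activation above the screen-wide mean activation plus 3 SD, cut at about 130% in these data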
APP 5'UTR act = activates APP 5'UTR luciferase reporter | actives 1% (n = 190,000) | SH-SY5Y APP 5'UTR luciferase reporter, luminescence; zero percent = DMSO vehicle wells | activation, % at 2 µM;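 active means activation above a set limit, based on mean plus 3 SD of controls, cut at about 140% in these data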
NF-kB expr up = compounds increasing NF-kB expression in human neuronal cells | NF-kB reporter expression; stronger effect = higher value | fold change at 12.5 µM | actives 1.6% (n = 190,000) | AID 1239; in the data active means fold change above about 3.3
STAT1 blocker = reduces IFN-gamma driven STAT1 reporter signal; NIH 3T3 STAT1-luciferase reporter, luminescence; inhibition, % at 5.5 µM; actives 0.35% (n = 200,000);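 active means inhibition above a set limit, the mean inhibition across all tested compounds plus 3 SD, cut at about 34% in these data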
Hits are given with their value; 0 = inactive; - = not tested or not shown.

SMILES	STAT3 act	STAT3 blocker	STAT1 activator	APP 5'UTR act	NF-kB expr up	STAT1 blocker
CC1CC(C)(C)N2C(=O)C3(Nc4ccccc4S3)c3cccc1c32 (configuration not stated)	0	0	0	0	0	0
Brc1ccc(-c2csc(N/N=C/c3ccco3)n2)cc1	0	0	0	0	0	0
CCC(=O)c1ccc(OC(C)C(=O)NC2(C#N)CCCCC2)cc1 (configuration not stated)	0	0	0	0	0	0
COc1cccc(NC(=O)c2csc3c2CCCC3)c1	0	0	145	0	0	0
CN(C1CCCCC1)S(=O)(=O)c1ccc(C(=O)N2CCN(c3nc4ccccc4s3)CC2)cc1	0	0	0	0	0	0
COc1ccc(/C=N/n2c(-c3cccs3)n[nH]c2=S)cc1	0	0	0	0	5.2	0
Cc1ccc(/C=N\NC(=O)c2csnn2)cc1	0	0	134	0	0	0
COCCNC(=O)C(OC(=O)C1=Cc2ccccc2OC1)C(C)C (configuration not stated)	0	0	0	0	0	0
O=[N+]([O-])c1ccc(Oc2ccc(C(F)(F)F)cn2)cc1	0	0	142	0	0	0
Cc1cc(N2CCCC2)ccc1/C=C1\NC(=S)N(C)C1=O	0	0	129.3	0	0	0
CCc1ccc(-n2c(=O)c3c(C)c(C(=O)N(C)C)sc3n(CC(=O)NCc3ccco3)c2=O)cc1	0	0	0	0	0	0
C=CCc1cccc2cc(C(=O)Nc3ccccc3C(=O)O)c(=O)oc12	0	0	0	0	0	71.8
O=C(CSc1nc(-c2ccc(F)cc2)cs1)N1CCOCC1	0	0	129	0	0	0
COC(=O)c1ccnc(SCC(=O)c2ccccc2)c1	0	0	131.7	0	0	0
O=C(NC1CCCCC1)N1CCc2ccccc21	0	0	129	0	0	0
CSc1nncn1/N=C/c1ccc([N+](=O)[O-])cc1	0	0	0	0	0	0
Cc1ccc(NC(=S)N2CCC(c3ccccc3)C2)c(Cl)c1 (configuration not stated)	0	0	0	190	6.5	0
CCN(CC)CCNC(=S)NC(=O)c1cn(-c2ccccc2)nc1-c1ccc(OC)cc1	0	0	0	0	0	0
CCNS(=O)(=O)c1ccc(CCC(=O)NCCC2=CCCCC2)cc1	0	0	0	0	0	0
O=C(/C=C/c1ccccc1)Nc1ccc(Br)cn1	0	0	142	0	0	0
COCCn1c(SCC(=O)NCCc2ccc(OC)c(OC)c2)nc2c([nH]c3ccccc32)c1=O	135	0	0	0	0	0
Cc1cccc(N2CCN(C(=O)CCCOc3ccccc3)CC2)c1C	0	0	132	0	0	0
O=C(NC(=S)NCC1CCCO1)c1ccc(Cl)cc1 (configuration not stated)	0	0	0	0	0	0
CCOC(=O)c1c(C)oc2c1c1c(c3ccccc32)OCN(Cc2cccnc2)C1	0	0	0	0	4.7	0
CCC(=O)/C=C1/Sc2ccccc2N1CC	0	0	0	0	0	0
SMILES	STAT3 act	STAT3 blocker	STAT1 activator	APP 5'UTR act	NF-kB expr up	STAT1 blocker
COCCn1c(C)cc(C2=NNC(=NC3CC3)SC2)c1C	0	103	0	0	0	97
CC(=O)c1c(C)[nH]c(C(=O)Nc2ccc(C)cn2)c1C	0	90	0	0	0	39
CCc1ccc2oc(-c3cccc(N)c3)nc2c1	0	0	0	0	3.9	0
O=C(COc1ccccc1)Nc1nc(-c2ccc(S(=O)(=O)N3CCOCC3)cc2)cs1	0	0	0	0	0	0
O=C(CNC(=O)c1cccc(Cl)c1)N/N=C/C=C/c1ccccc1	0	0	0	0	0	0
O=C(Nc1ncc(Cl)cc1Cl)c1c(F)cccc1Cl	0	0	0	0	0	0
COc1ccc(/C=C/C(=O)O/N=C(\N)c2ccccc2)cc1OC	0	0	136.9	0	0	0
C=C1c2ccccc2NC(=S)N1Cc1ccc2c(c1)OCO2	0	0	0	0	0	0
c1ccn2cc(CSc3nnc4ccccn34)nc2c1	0	0	146.7	0	0	0
Cc1ccc(-n2ncc3c2ncn2c(C)nnc32)cc1C	0	0	136	0	3.4	0
COc1cc(C(=O)Nc2ccc3c(c2)OCCO3)ccc1OC(C)C	0	0	0	0	0	0
N=c1c(C(=O)NCc2ccco2)cc2c(=O)n3ccccc3nc2n1Cc1ccccc1	0	0	0	0	0	0
COc1ccc(/C=N/N2C(=O)c3ccccc3C2=O)cc1	0	0	0	0	0	0
Cc1cc(NC2CCCCC2)n2c(n1)nc1ccccc12	0	0	0	0	5.42	0
COC(=O)CC1C(=O)NCCN1C(=O)CSc1nc2ccc([N+](=O)[O-])cc2s1 (configuration not stated)	0	0	0	0	0	0
CC1CCc2nc(NC(=O)C3COc4ccccc4O3)sc2C1 (configuration not stated)	0	90.7	0	167.8	0	49.4
O=C(NCc1ccccc1Cl)C(=O)NCC(c1ccco1)N1CCOCC1 (configuration not stated)	0	0	0	0	0	0
CCOC(=O)N1CCN(C(=O)c2ccc3c(c2)sc2nc(-c4ccccc4)cn23)CC1	0	0	145	0	0	0
CCCNC(=O)c1cc(-c2ccco2)on1	0	0	0	0	4.9	0
Nc1c(C(=O)c2ccc(Br)cc2)oc2ccccc12	0	0	0	0	0	0
CCCCNC(=O)/C(C#N)=C/c1ccc(F)cc1F	0	0	0	0	0	0
N/C(=N\OC(=O)CC1CCCCC1)c1ccccn1	0	0	0	0	4.81	0
CCOC(=O)c1c(-c2ccccc2)cn2c(C)cc(C)nc12	0	0	138	0	0	0
CN(C)c1nc(N)nc(-c2nc3ccccc3s2)n1	179.6	0	134.9	0	0	0
Cc1ccc(NC(=O)N2CCC(c3ccccc3)C2)cc1C (configuration not stated)	0	0	150.5	142.7	5.73	0
SMILES	STAT3 act	STAT3 blocker	STAT1 activator	APP 5'UTR act	NF-kB expr up	STAT1 blocker
CCN1CCN(CCNC(=O)C2CCCN(Cc3nc(-c4cccc(Cl)c4)oc3C)C2)CC1 (configuration not stated)	0	0	0	-	0	0
COC(=O)C1=C(C)N(C)C(=S)NC1c1ccc(OC)cc1OC (configuration not stated)	0	0	0	0	0	0
Cc1ccc(NC(=O)/C=C/c2ccc(Cl)cc2)nc1	140	0	137	0	0	0
Cn1c(-c2cccc([N+](=O)[O-])c2)cnc1NCc1ccc(C#N)cc1	0	0	0	0	0	0
COc1ccccc1/C=C/C=N/NC(=O)c1cnccn1	0	0	0	0	0	0
CCC(CC)C(=O)NCCCN1CCOCC1	0	0	0	0	0	0
Cc1ccsc1/C=C1/NC(=O)N(Cc2ccc(F)cc2)C1=O	0	0	0	0	0	0
Cc1cc(Nc2cccc(F)c2)n2c(n1)nc1ccccc12	0	0	0	0	0	0
CCOc1ccc(N(CCCCO)C(=S)NC(=O)c2ccc(C)c(Br)c2)cc1	0	0	0	0	0	0
CN1/C(=C\C(=O)c2cccs2)C(C)(C)c2ccccc21	0	0	0	0	0	0

From PubChem BioAssay
